# Results reported in ChEMBL document CHEMBL3351583, “Two-pronged attack: dual inhibition of Plasmodium falciparum M1 and M17 metalloaminopeptidases by a novel series of hydroxamic acid-based inhibitors” (J Med Chem, 2014).
# How the values were obtained:
# [1] = target: T1, Aminopeptidase N (Plasmodium falciparum FcB1/Columbia, UniProt O96935); test: Inhibition of Plasmodium falciparum M1 incubated for 10 mins before H-Leu-NHMec substrate addition by fluorescence assay
# T1 sequence (O96935 whole entry): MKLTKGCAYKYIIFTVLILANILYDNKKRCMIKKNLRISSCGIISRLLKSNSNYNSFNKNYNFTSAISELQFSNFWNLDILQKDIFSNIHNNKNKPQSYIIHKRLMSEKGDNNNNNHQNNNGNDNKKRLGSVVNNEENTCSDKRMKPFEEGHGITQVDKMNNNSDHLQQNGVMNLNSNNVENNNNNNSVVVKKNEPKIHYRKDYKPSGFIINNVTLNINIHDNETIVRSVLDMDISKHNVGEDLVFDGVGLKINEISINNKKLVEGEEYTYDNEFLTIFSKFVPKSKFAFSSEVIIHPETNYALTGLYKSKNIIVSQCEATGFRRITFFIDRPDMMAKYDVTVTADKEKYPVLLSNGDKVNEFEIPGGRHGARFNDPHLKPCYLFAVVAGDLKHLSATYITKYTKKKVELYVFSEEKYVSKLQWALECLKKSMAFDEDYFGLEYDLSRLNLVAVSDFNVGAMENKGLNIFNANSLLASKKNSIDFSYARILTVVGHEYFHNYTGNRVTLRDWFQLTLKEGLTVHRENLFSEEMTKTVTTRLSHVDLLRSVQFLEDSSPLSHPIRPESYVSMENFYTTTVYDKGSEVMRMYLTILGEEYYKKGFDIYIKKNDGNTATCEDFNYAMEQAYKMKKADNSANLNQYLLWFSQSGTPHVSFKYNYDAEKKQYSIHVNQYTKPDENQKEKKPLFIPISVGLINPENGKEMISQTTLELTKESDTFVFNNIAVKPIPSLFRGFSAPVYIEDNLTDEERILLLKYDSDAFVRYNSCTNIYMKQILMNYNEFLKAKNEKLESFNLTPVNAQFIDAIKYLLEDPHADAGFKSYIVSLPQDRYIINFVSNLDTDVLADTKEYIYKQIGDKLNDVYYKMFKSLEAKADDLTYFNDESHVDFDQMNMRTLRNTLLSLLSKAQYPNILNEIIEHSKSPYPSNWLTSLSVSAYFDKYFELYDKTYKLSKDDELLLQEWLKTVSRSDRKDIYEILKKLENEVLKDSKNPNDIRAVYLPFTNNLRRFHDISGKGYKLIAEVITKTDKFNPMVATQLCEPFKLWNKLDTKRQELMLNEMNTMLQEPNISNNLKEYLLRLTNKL
# Procedure, shortened: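 Recombinant PfA-M1 (E. coli, Ni-NTA then size exclusion) preincubated with inhibitor (0-500 μM) 10 min in 100 mM Tris pH 8.0 at 37 °C, then H-Leu-NHMec added below Km. NHMec release read at ex 355/em 460 nm to steady-state velocity; Ki from Dixon plots of 1/V against inhibitor concentration.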
# [2] = target: T2, Leucine aminopeptidase (Plasmodium falciparum 3D7, UniProt Q8IL11); test: Inhibition of Plasmodium falciparum M17 incubated for 10 mins before H-Leu-NHMec substrate addition by fluorescence assay
# T2 sequence (Q8IL11 whole entry): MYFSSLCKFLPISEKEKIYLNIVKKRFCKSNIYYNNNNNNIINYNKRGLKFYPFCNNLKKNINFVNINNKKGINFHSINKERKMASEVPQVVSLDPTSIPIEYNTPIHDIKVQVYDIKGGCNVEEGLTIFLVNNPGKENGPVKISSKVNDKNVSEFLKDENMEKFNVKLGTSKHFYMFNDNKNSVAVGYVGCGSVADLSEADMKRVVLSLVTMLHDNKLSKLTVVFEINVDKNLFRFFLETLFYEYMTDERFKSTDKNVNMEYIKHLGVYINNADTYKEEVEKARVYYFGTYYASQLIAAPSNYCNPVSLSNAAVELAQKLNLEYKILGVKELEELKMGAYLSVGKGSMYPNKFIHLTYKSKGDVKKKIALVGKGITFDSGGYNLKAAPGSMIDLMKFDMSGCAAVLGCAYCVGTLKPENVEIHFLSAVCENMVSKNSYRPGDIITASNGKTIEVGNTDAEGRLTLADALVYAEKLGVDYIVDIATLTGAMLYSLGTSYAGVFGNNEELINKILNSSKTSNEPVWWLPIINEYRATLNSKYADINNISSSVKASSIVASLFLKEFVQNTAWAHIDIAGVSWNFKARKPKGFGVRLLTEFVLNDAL
# Procedure, shortened: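 Recombinant PfA-M17 purified from E. coli by Ni-NTA and gel filtration; 10 min inhibitor preincubation (0-500 μM) in 50 mM Tris pH 8.0, 2 mM CoCl₂, 37 °C, before H-Leu-NHMec at sub-Km level. Fluorescence (355/460 nm) followed to final steady-state velocity; Ki obtained by Dixon plot.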
# [3] = tested on: Plasmodium falciparum; test: Antimalarial activity against Plasmodium falciparum 3D7 assessed as parasite growth inhibition after 72 hrs by DAPI staining based confocal microscopy; assay type: functional, organism-based; conditions: 3D7, 72 h
# Procedure, shortened: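 Sorbitol-synchronised 3D7 rings (2% parasitaemia, 0.3% haematocrit) in RPMI/Hepes/hypoxanthine/AlbuMAX II exposed to three-step log dilutions from 40 μM top, final 0.4% DMSO, 72 h at 37 °C, 5% CO₂. Saponin/Triton X/EDTA buffer with DAPI added, overnight RT, confocal imaging counts parasites; % growth versus 2 μM artemisinin and 0.4% DMSO controls; IC50 by variable-slope nonlinear regression.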
# [4] = tested on: HEK293; test: Cytotoxicity against HEK293 cells assessed as growth inhibition up to 40 uM after 72 hrs by resazurin based assay; assay type: cell-based; conditions: human, hek293, 72 h
# Procedure, shortened: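 HEK293 in DMEM plus 10% FCS, seeded 2000 cells/well, adhered overnight, then dosed to top final 40 μM, 0.4% DMSO, 72 h at 37 °C, 5% CO₂. Medium replaced with 44 μM resazurin in serum-free DMEM, 4-6 h more, fluorescence 530/595 nm; % growth against 40 μM puromycin and 0.4% DMSO controls; IC50 by variable-slope nonlinear regression.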
SMILES,Ki [1] [nM],Ki [2] [nM],IC50 [3] [nM],Activity [4]
Cl.NC(C(=O)O)c1ccc(-n2cccn2)cc1 (stereo unspecified),> 500000,> 500000,–,Non-toxic
CC(C)(C)OC(=O)NC(C(=O)O)c1ccc(-n2cccn2)cc1 (stereo unspecified),> 500000,464000,–,Non-toxic
CC(C)(C)NC(=O)NC(C(=O)NO)c1ccc(-n2cccn2)cc1 (stereo unspecified),15300,38,597,Non-toxic
O=C(NC(C(=O)NO)c1ccc(-n2cccn2)cc1)c1ccccc1 (stereo unspecified),23000,154,–,Non-toxic
Nc1cccc(C(=O)NC(C(=O)NO)c2ccc(-n3cccn3)cc2)c1 (stereo unspecified),5500,14,233,Non-toxic
CCC(=O)NC(C(=O)NO)c1ccc(-n2cccn2)cc1 (stereo unspecified),41300,16,455,Non-toxic
CC(=O)NC(C(=O)NO)c1ccc(-n2cccn2)cc1 (stereo unspecified),113000,19,619,Non-toxic
CC(C)C(=O)NC(C(=O)NO)c1ccc(-n2cccn2)cc1 (stereo unspecified),12300,53,532,Non-toxic
Cl.NC(C(=O)NO)c1ccc(-n2cccn2)cc1 (stereo unspecified),74500,86000,–,Non-toxic

# The next lines start with results.
Ki [1] [nM],Ki [2] [nM],SMILES,IC50 [3] [nM],Activity [4]
4000,35,O=C(NC(C(=O)NO)c1ccc(-n2cccn2)cc1)c1cccc(F)c1 (stereo unspecified),429,Non-toxic
700,28,CC(C)(C)C(=O)NC(C(=O)NO)c1ccc(-n2cccn2)cc1 (stereo unspecified),227,Non-toxic
800,30,CC(C)(C)OC(=O)NC(C(=O)NO)c1ccc(-n2cccn2)cc1 (stereo unspecified),783,Non-toxic
7400,11,Nc1ccc(C(=O)NC(C(=O)NO)c2ccc(-n3cccn3)cc2)cc1 (stereo unspecified),228,Non-toxic
11200,12,O=C(NC(C(=O)NO)c1ccc(-n2cccn2)cc1)c1ccc(F)cc1 (stereo unspecified),703,Non-toxic
1900,8,O=C(NC(C(=O)NO)c1ccc(-n2cccn2)cc1)c1ccccc1F (stereo unspecified),351,Non-toxic
